Results on 14 molecules are retold here after ChEMBL document CHEMBL1152413, “Glucose-based spiro-heterocycles as potent inhibitors of glycogen phosphorylase” (Bioorg Med Chem, 2009).

Series [1] deals with T1, Glycogen phosphorylase, muscle form (Oryctolagus cuniculus, UniProt P00489).
T1 sequence (P00489 whole entry): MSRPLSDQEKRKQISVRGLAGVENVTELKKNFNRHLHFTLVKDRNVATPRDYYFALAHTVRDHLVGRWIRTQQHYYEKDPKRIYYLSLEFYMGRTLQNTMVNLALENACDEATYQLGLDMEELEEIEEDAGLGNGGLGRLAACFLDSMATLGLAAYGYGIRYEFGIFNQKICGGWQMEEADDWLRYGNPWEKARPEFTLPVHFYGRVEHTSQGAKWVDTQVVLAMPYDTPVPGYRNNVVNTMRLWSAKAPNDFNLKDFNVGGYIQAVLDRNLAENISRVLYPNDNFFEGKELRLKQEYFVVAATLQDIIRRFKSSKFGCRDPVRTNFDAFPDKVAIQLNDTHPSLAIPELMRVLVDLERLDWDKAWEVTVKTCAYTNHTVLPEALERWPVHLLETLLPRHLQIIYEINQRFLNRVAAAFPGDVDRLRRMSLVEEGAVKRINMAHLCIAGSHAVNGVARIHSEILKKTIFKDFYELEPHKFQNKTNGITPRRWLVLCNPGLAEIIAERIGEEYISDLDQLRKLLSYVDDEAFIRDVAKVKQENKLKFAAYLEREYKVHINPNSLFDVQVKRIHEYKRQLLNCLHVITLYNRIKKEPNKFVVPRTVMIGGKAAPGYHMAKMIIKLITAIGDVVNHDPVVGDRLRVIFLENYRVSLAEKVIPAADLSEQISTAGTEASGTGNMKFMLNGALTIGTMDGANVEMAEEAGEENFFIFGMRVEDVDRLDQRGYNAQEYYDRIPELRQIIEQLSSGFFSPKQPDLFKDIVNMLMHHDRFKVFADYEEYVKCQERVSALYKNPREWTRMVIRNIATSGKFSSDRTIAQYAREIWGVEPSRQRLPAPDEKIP

Series [2] addresses T2, Glycogen phosphorylase, muscle form (Oryctolagus cuniculus) (UniProt P00489).
T2 sequence (whole entry): T1 sequence (P00489 whole entry)
The experiment in a line: Inhibition of rabbit muscle glycogen phosphorylase b at 625 uM by Lineweaver-Burke plot analysis. An outline of the steps: (§1)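 Glycogen phosphorylase b isolated from rabbit skeletal muscle (Fischer–Krebs method with dithiothreitol in place of L-cysteine), recrystallized at least three times. Assayed in glycogen-synthesis direction with α-D-glucose-1-phosphate 2–20 mM, glycogen 1% w/v and AMP 1 mM held constant. Inhibitors were dissolved in DMSO and diluted into 50 mM triethanolamine, 1 mM EDTA, 1 mM DTT, keeping final DMSO below 1%. Activities were analysed as Lineweaver–Burk plots by nonlinear fitting.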

The target of series [3] is T1, Glycogen phosphorylase, muscle form. The experiment in a line: Inhibition of rabbit muscle glycogen phosphorylase b by Lineweaver-Burke plot analysis. The essentials:
as §1

Series [4] is described as follows: Solubility in DMSO. Type of series: physicochemical.
Series [5] has as its target T2, Glycogen phosphorylase, muscle form (Oryctolagus cuniculus). The series can be described thus: Inhibition of rabbit muscle glycogen phosphorylase b at 312.5 uM by Lineweaver-Burke plot analysis. An outline of the steps: as §1

pIC50, pKi: −log10 of the molar value. The source made the active and inactive calls. The rule behind the calls is not given here. Bounds are passed on as bounds.

In series [1], `N#Cc1ccc(/C(=N\O)N[C@@H]2O[C@H](CO)[C@@H](O)[C@H](O)[C@H]2O)cc1` gave a pKi of 2.74.

For `OC[C@H]1O[C@@]2(ON=C(c3ccncc3)S2)[C@H](O)[C@@H](O)[C@@H]1O`, the inhibition entry in series [2] is “inactive”.

Turning to `O=[N+]([O-])c1ccc(/C(=N/O)S[C@@H]2O[C@H](CO)[C@@H](O)[C@H](O)[C@H]2O)cc1`, the pIC50 in series [3] was under 2.00.

For `COc1ccc(C2=NO[C@]3(O[C@H](CO)[C@@H](O)[C@H](O)[C@H]3O)S2)cc1`, the pKi in series [1] is 5.09.

As for `OC[C@H]1O[C@@H](S/C(=N\O)c2ccc3ccccc3c2)[C@H](O)[C@@H](O)[C@@H]1O`, in series [4], the solubility entry is reported as “Insoluble”.

Consider `COc1ccc(/C(=N/O)S[C@@H]2O[C@H](CO)[C@@H](O)[C@H](O)[C@H]2O)cc1`, for which the inhibition entry in series [5] is “inactive”.

Take `N#Cc1ccc(/C(=N/O)S[C@@H]2O[C@H](CO)[C@@H](O)[C@H](O)[C@H]2O)cc1`: the inhibition entry in series [2] was “inactive”.

In turn, `N#Cc1ccc(C2=NO[C@]3(O[C@H](CO)[C@@H](O)[C@H](O)[C@H]3O)S2)cc1` gave a pIC50 in series [3] of 3.15.

In the case of `OC[C@H]1O[C@]2(ON=C(c3ccc(F)cc3)S2)[C@H](O)[C@@H](O)[C@@H]1O`, the pKi in series [1] was 4.32.

As for `OC[C@H]1O[C@]2(ON=C(c3ccc(-c4ccccc4)cc3)S2)[C@H](O)[C@@H](O)[C@@H]1O`, the pIC50 in series [3] is 3.60.

As to `OC[C@H]1O[C@@H](S/C(=N\O)c2ccncc2)[C@H](O)[C@@H](O)[C@@H]1O`, the inhibition result in series [2] is “inactive”.

Turning to `OC[C@H]1O[C@@H](S/C(=N\O)c2ccc(-c3ccccc3)cc2)[C@H](O)[C@@H](O)[C@@H]1O`, the solubility result in series [4] is given as “Insoluble”.

As to `O=[N+]([O-])c1ccc(C2=NO[C@]3(O[C@H](CO)[C@@H](O)[C@H](O)[C@H]3O)S2)cc1`, in series [3], the pIC50 is 3.60.

Take `O=[N+]([O-])c1ccc(/C(=N\O)N[C@@H]2O[C@H](CO)[C@@H](O)[C@H](O)[C@H]2O)cc1`: in series [2], the inhibition entry was “inactive”.
